Experimental data reported in article PMC3580853 (Bioorganic & medicinal chemistry letters, 2012).

What was measured:
HIV-1 = details: MT-2 cell culture
[1] = type: physicochemical; details: reaction at 37°C, gel apparatus up to 55°C
In short: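 Stability inferred from a single-turnover incorporation time course using HIV-1 RT (250 nM) and D23/D36 primer/template (50 nM). The test triphosphate (150 μM) and a dTTP reference (100 μM) were run in parallel at 37°C and sampled at 0, 30 s, 5, 10, 30 and 60 min. Products were resolved on denaturing acrylamide gel (apparatus up to 55°C), comparing band mobility.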

Row | SMILES | Antiviral activity in cell culture (in words) (HIV-1) | Stability (in words) [1]
1 | CC(C)=CCN1Cc2c(OCCOCCOCCOCCOC(=O)CCc3cn([C@H]4C=C[C@@H](CO)O4)c(=O)[nH]c3=O)ccc3[nH]c(=S)n(c23)C[C@@H]1C [Compound 16a] | most inhibitory | 
2 | Cc1cc(C#CCOCCOCCOCCOCCOCC#Cc2cn([C@H]3C=C[C@@H](COP(=O)(O)OP(=O)(O)OP(=O)(O)O)O3)c(=O)[nH]c2=O)cc(C)c1Oc1ccnc(Nc2ccc(C#N)cc2)n1 [d4TTP-4PEG-TMC] |  | increased compound stability
